Rows were chosen to be rich in hits. Some 2.9% of all compounds tested hit in one or more screens of this group.
NALP1 yeast inh: inhibitors of NALP1 inflammasome in yeast. S. cerevisiae NALP1/ASC/caspase-1 growth, X-gal OD620, 72 h. inhibition, % at 10 µM. hit rate 0.61% among 280,000. AID 2071; in the data active means inhibition mostly above about 24%, no sharp cut-off; inactive means mostly below about 32%
IMP-1 inh: inhibitors of Pseudomonas aeruginosa IMP-1 metallo-beta-lactamase; purified IMP-1, nitrocefin hydrolysis, epi-absorbance fluorescence; inhibition, % at 5.6 µM; hit rate 0.45% among 290,000;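 active means inhibition above the mean plus 3 SD of all compounds in the same screening run, cut at about 4.5% in these data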;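 further: 0% = IMP-1 with DMSO and 100% = DMSO wells lacking enzyme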
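System: purified IMP-1 / Input: IMP-1 dispensed at 0.2 nM / Medium: 50 mM HEPES pH 7.1, 50 µM ZnSO4, 0.05% Brij 35 / Timing: 15 min enzyme–compound preincubation, then 25 min nitrocefin reaction, 25 °C / Technique: plate fluorescence quenching by hydrolysis product, ex 480/em 530 nm / Repeats: singlicate testing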
NALP3 yeast inh: NALP3 inhibition in yeast; Yeast reconstituted NLRP3/ASC/caspase-1, beta-gal luminescence, 24 h; inhibition, % at 10 µM; hit rate 0.39% among 330,000; AID 2825;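 active means inhibition of 50% or more; inactive means inhibition below 50%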;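 further: plate controls were induced DMSO wells for no effect and uninduced yeast grown without galactose for full effect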
SUMO Mot1 rescue: inhibitors of SUMOylation pathway: yeast Mot1-301 growth rescue | S. cerevisiae Mot1-301 growth rescue, ATP luminescence, 38.5C; percent above DMSO median, 100 means doubled | growth rescue, % at 18.8 µM | hit rate 1% among 320,000 | AID 2716;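 active means every valid replicate shows activation above 250% relative to neutral control wells; inactive means the rest, any valid replicate at or below 250%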;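 further: OY570 slx delta 5 strain wells were the positive control but not used for scaling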
VIM-2 inh: blocks Pseudomonas aeruginosa VIM-2 metallo-beta-lactamase; purified VIM-2, nitrocefin hydrolysis, epi-absorbance fluorescence; inhibition, % at 5.6 µM; hit rate 0.89% among 290,000; AID 1527;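 active means inhibition above the mean of all tested compounds plus 3 SD, cutoff set per screening run, cut at about 7.5% in these data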;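 further: red hydrolysis product quenches plate fluorescence so inhibitors raise well fluorescence; 0% = enzyme with DMSO and 100% = DMSO without enzyme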
PolyA inhibitor: inhibitors of polyadenylation in S. cerevisiae; activity score, % at 12 µM; S. cerevisiae SKY197-pL101 polyadenylation reporter, beta-gal luminescence; efflux-impaired pdr1/pdr3 knockout yeast; score 100 = 6 SD above DMSO; hit rate 0.02% among 300,000; AID 1875;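 active means lowest replicate activity score at least 50, where 100 means six control SD above control mean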;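 further: yeast exposed to compound for 9 h at 30 °C; higher score means more reporter readthrough which indicates perturbed polyadenylation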
Starred values were filed as active, the others as inactive; ? = inconclusive; · = no result shown.

SMILES	NALP1 yeast inh	IMP-1 inh	NALP3 yeast inh	SUMO Mot1 rescue	VIM-2 inh	PolyA inhibitor
CC(C)(C)c1ccc(-c2nc(N)nc(N)n2)cc1	·	0	19	-4	1	-18
COc1ccc2cc(C#N)c(SCC(=O)N3CCCC3)nc2c1	3	-1	12	31	-3	1
CCN(CC)S(=O)(=O)c1ccc(/C=C/C(=O)OCC(=O)NNC(=O)c2ccc(OC)cc2)cc1	·	·	8	-9	·	·
Clc1ccccc1-c1nn2c(Cn3cnc4ccccc43)nnc2s1	13	-5	-5	4	-1	16
CN(C)c1ccc(/C=C/c2cc[n+]([O-])cc2)cc1	6	6.4*	20	11	2	3
O=[N+]([O-])c1ccc(N=Nc2c(Cl)cc(O)cc2Cl)cc1	99*	-6	·	-22	-5	-87
O=C(NC(Cc1ccccc1)C(=O)O)NC12CC3CC(CC(C3)C1)C2 (stereo not drawn)	9	-3	5	-7	-2	-2
Oc1c(Br)cc(Cl)cc1C=Nc1ccc(N2CCOCC2)cc1	-11	-6	21	17	-7	-30
Cc1sc(NC(=S)NC(=O)c2cccs2)nc1-c1ccc(C(C)C)cc1	35	-1	4	26	-2	·
Cc1ccc(NC(=O)CN2CCN(C(=O)C3CCCO3)CC2)c(C)c1 (stereo not drawn)	6	-3	0	308	-3	-7
O=C(Cc1ccc(Cl)cc1)Oc1cccc2cccnc12	78*	-2	·	-7	-3	·
O=C1NC(=Nc2ccccc2)SC1(CO)CO	2	-1	13	15	-2	?
Cc1cc([N+](=O)[O-])ccc1NC(=O)CSc1nnc(C)n1C	0	1	5	94	-2	1
O=C1CSC(=S)N1/N=C/c1c(F)cccc1F	-13	12*	30	-3	-2	14
COc1ccc(C)cc1N(CC(=O)N1CCCCCC1)S(=O)(=O)c1ccccc1	-5	-1	11	-6	-2	9
CN(CC(=O)Nc1ccc(Cl)cc1)S(=O)(=O)c1cccc2cccnc12	37*	-2	16	-2	-4	-5
COc1cccc(C(=O)Nc2nc(-c3ccc(S(=O)(=O)N4CCOCC4)cc3)cs2)c1	22	-5	10	255*	-1	-4
Cc1ccc(O)c(CO)n1	11	-3	0	189	-4	7
COC(=O)CSc1nnc(CNC(=O)c2ccc(OC)c(OC)c2)n1C	-15	-4	0	-11	-2	-10
CN1CCc2cccc3c2[C@@H]1Cc1ccc(O)c(O)c1-3	86*	-3	47	146	2	·
CC(=O)NNC(=O)CN1C(=O)/C(=C/c2ccccc2)SC1=S	·	9.6*	1	711	5	-2
OCCN1CCN(C(=S)c2ccc(Br)cc2)CC1	-7	-2	3	-14	-2	-15
C[C@H](O)c1[nH]c2cc(F)ccc2c1[C@H](C)O	20	2	5	189	0	7
COc1ccccc1-c1ccc(/C=C2\C=CC(=O)O2)o1	-2	5.4*	17	36	5	-21
COc1ccccc1CC(=O)N1CCN(C(=O)c2ccco2)CC1	0	-1	4	-1	0	-17
SMILES	NALP1 yeast inh	IMP-1 inh	NALP3 yeast inh	SUMO Mot1 rescue	VIM-2 inh	PolyA inhibitor
CCC(=O)OCC(=O)Nc1ncc(C(F)(F)F)cc1Cl	8	0	14	-1	0	5
COc1ccc(C(=O)NCC(c2ccccc2)N2CCCC2)cc1S(=O)(=O)N1CCOCC1 (stereo not drawn)	·	·	13	8	·	·
COc1cc(C2NC(=O)NC(C)=C2C(=O)Nc2cccc(C)c2C)cc(OC)c1OC (stereo not drawn)	-1	-3	7	0	-3	-2
COc1ccc(OC)c(S(=O)(=O)N(C)CC(=O)N2CCN(c3ccccc3F)CC2)c1	44	17*	0	-5	0	-2
NC(CC(=O)OC1CCCCC1)C(=O)OC1CCCCC1 (stereo not drawn)	5	5.4*	14	-17	3	17
CC(=O)c1c2c3c(c(Br)ccc3n(C)c1=O)C(=O)c1ccccc1-2	19	6.7*	14	-12	31*	-6
COc1ccc(Nc2cc(C)nc3ncnn23)cc1Cl	3	-5	12	-3	9.4*	-8
CCCNC(=O)c1ccc(N2CCC3(CC2)CC(c2ccccc2)=NO3)c(NC(=O)Cc2ccc(F)cc2)c1	-15	9.9*	16	16	-1	11
CCOC(=O)c1c(NC(=O)COc2cccc3c2CCN(CC)C3=O)sc2c1CCC2	14	-4	-1	-9	-2	-7
Cc1cc(OCC(=O)Nc2ccc(CCO)cc2)c2c(C)c(C)c(=O)oc2c1	-1	-3	17	-9	5	9
O=Cc1cc(N=Nc2ccccc2Cl)ccc1O	-8	9.7*	47	21	-4	-46
CCn1c(=S)sc2c(=O)n(CC(=O)NCCCc3ccccc3)c(C)nc21	28	12*	14	-5	-5	9
C=CCc1c(C)[nH]c(=S)c(C#N)c1C	4	9.3*	35	-18	1	1
Cc1nc(C)c(C(=O)OC(C)C(=O)Nc2ccc(F)cc2)s1 (stereo not drawn)	·	·	5	·	·	·
CN(Cc1ccno1)Cc1cn(Cc2ccccc2)nc1-c1ccc2c(c1)OCO2	29*	-2	4	5	-1	6
CCS(=O)(=O)Nc1cccc(-c2ccc3nnc(-c4cccnc4)n3n2)c1	-4	-2	3	213	8.9*	1
CC(=O)N1CCOc2ccc(S(=O)(=O)Nc3ccc(Cl)cn3)cc21	23	22*	9	-11	-2	-10
CC(=O)Nc1cccc(N2C(=O)CC(N3CCC(C(=O)N4CCCCC4)CC3)C2=O)c1 (stereo not drawn)	27	-6	33	11	-5	-4
CN(Cc1ccon1)C(=O)C1CCC(=O)N(CCc2ccc(Cl)cc2)C1 (stereo not drawn)	8	-2	7	·	-3	17
CC(C)N(CCn1c(=S)[nH]c2ccccc2c1=O)C(C)C	-6	-2	16	308*	-3	-8
Cc1c(NC(=O)C(=O)/C=C(\O)c2ccc(Cl)cc2)c(=O)n(-c2ccccc2)n1C	17	-2	16	294*	1	9
NS(=O)(=O)c1ccc(N=Nc2ccc(O)c3ncccc23)cc1	-44	2	37	-29	-2	3

Screening data as filed in PubChem BioAssay.
